Assay results gathered from unrelated publications.
Protocols differ between the studies behind these lines.
Target: Serine/threonine-protein kinase 25 (STK25, Homo sapiens, UniProt O00506)

Cn1cc(-c2cccc(N3CCc4c(sc5c4CC(C)(C)C5)C3=O)c2CO)cc(Nc2ccncn2)c1=O  inhibition (enzyme activity, inhibitor; 1 µM): -13%
CC(C)(C)c1cc(C=C(C#N)C#N)cc(Br)c1O  remaining activity (enzyme activity, inhibitor; 0.5 µM): 102%
Nc1ncc(-c2nc(N3CCOCC3)nc(N3CCOCC3)n2)c(C(F)F)n1  remaining binding (binding, competition with immobilised ligand; 10 µM): 93%
COc1ncccc1-c1cnn2ccc(N3CCN(C(=O)OC(C)C)CC3)nc12  remaining binding (binding, competition with immobilised ligand; 1 µM): 65%
Cn1cc(-c2cc(F)cc(N3CCn4c(cc5c4CCCC5)C3=O)c2CO)cc(Nc2ccc(N3CCN(C4COC4)CC3)cn2)c1=O  inhibition (enzyme activity, inhibitor; 0.1 µM): 8%
N#CC1(c2ccccn2)CCN(Cc2cc(C(=O)O)c(=O)n3ccccc23)CC1  remaining binding (cell-free assay, competition with immobilised ligand; 1 µM): 100%
COCc1c(-c2cc3cc(C)cc(OC)c3s2)c2c(N)ncnn2c1CN1CCNC(=O)C1  inhibition (cell-free assay, competition with immobilised ligand; 1 µM): 87%
Cc1nn(C)cc1-c1nc2c(N3CCN(Cc4ccc(Cl)cc4)CC3)c(Cl)cnc2[nH]1  remaining binding (binding, competition with immobilised ligand; 1 µM): 70%
Cn1cncc1[C@](O)(COc1ccc(C#N)cc1-c1ccc(OC(F)(F)F)cc1)c1ccc(C#N)cc1  remaining binding (cell-free assay, competition with immobilised ligand; 1 µM): 91%
O=c1[nH]c2ccccc2n1C1CCN(Cc2ccc(-c3[nH]c4cc5ncnc5cc4nc3-c3ccccc3)cc2)CC1  remaining signal (cell-free assay; 0.5 µM): 89.8%
